Experimental data: ChEMBL document CHEMBL3525996, “Deuterium isotope effects on drug pharmacokinetics. I. System-dependent effects of specific deuteration with aldehyde oxidase cleared drugs” (Drug Metab Dispos, 2012)

What was measured:
aldehyde oxidase = experiment: Activity of guinea pig cytosolic aldehyde oxidase; conditions: cytosol (aldehyde oxidase)
[1] = Cmax in Sprague-Dawley rat at 2.5 mg/kg, po; type: ADME, organism-based; set-up: dose 2.5 mg/kg, route oral; conditions: in vivo
Method in brief: (§1)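 Male Hartley guinea pigs (325–350 g) or male Sprague-Dawley rats (250–300 g) received a 1:1 deuterio/proto mixture. Oral dose was ~5 mg/kg total (2.5 mg/kg per isotopomer) in water; IV bolus via the jugular vein was ~2 mg/kg total (1 mg/kg per isotopomer) in saline. Carotid blood was drawn between 10 min and 6 h, and plasma was assayed by LC-MS/MS. AUC and t1/2 cover only the first to last measured time points.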

[2] = Half life in Sprague-Dawley rat at 1 mg/kg, iv; type: ADME, organism-based; set-up: dose 1 mg/kg, route intravenous; conditions: in vivo; method in brief: as §1
[3] = Half life in Sprague-Dawley rat at 2.5 mg/kg, po; type: ADME, organism-based; set-up: dose 2.5 mg/kg, route oral; conditions: in vivo; method in brief: as §1
[4] = Cmax in Hartley guinea pig at 2.5 mg/kg, po; type: ADME, organism-based, Cavia porcellus; set-up: dose 2.5 mg/kg, route oral; conditions: in vivo; method in brief: as §1
[5] = AUC in Sprague-Dawley rat at 2.5 mg/kg, po; type: ADME, organism-based; set-up: dose 2.5 mg/kg, route oral; conditions: plasma; method in brief: as §1
[6] = Half life in Hartley guinea pig at 2.5 mg/kg, po; type: ADME, organism-based, Cavia porcellus; set-up: dose 2.5 mg/kg, route oral; conditions: in vivo; method in brief: as §1
[7] = AUC in Hartley guinea pig at 1 mg/kg, iv; type: ADME, organism-based, Cavia porcellus; set-up: dose 1 mg/kg, route intravenous; conditions: plasma; method in brief: as §1
[8] = AUC in Sprague-Dawley rat at 1 mg/kg, iv; type: ADME, organism-based; set-up: dose 1 mg/kg, route intravenous; conditions: plasma; method in brief: as §1
[9] = Half life in Hartley guinea pig at 1 mg/kg, iv; type: ADME, organism-based, Cavia porcellus; set-up: dose 1 mg/kg, route intravenous; conditions: in vivo; method in brief: as §1
[10] = AUC in Hartley guinea pig at 2.5 mg/kg, po; type: ADME, organism-based, Cavia porcellus; set-up: dose 2.5 mg/kg, route oral; conditions: plasma; method in brief: as §1
[11] = AUC in Hartley guinea pig at 5 mg/kg, po; type: ADME, organism-based, Cavia porcellus; set-up: dose 5 mg/kg, route oral; conditions: plasma
Method in brief: (§2)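 A 1:1 deuterio/proto mixture, ~10 mg/kg total (5 mg/kg per isotopic form), was given orally in water or as an IV bolus via the jugular vein in saline. Animals were male Hartley guinea pigs (325–350 g) or male Sprague-Dawley rats (250–300 g). Carotid blood was sampled from 10 min to 6 h, and plasma was analysed by LC-MS/MS MRM. AUC and t1/2 were calculated between the first and last measured points.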

[12] = Cmax in Sprague-Dawley rat at 5 mg/kg, po; type: ADME, organism-based; set-up: dose 5 mg/kg, route oral; conditions: in vivo; method in brief: as §2
[13] = AUC in Sprague-Dawley rat at 5 mg/kg, iv; type: ADME, organism-based; set-up: dose 5 mg/kg, route intravenous; conditions: plasma; method in brief: as §2
[14] = Cmax in Hartley guinea pig at 5 mg/kg, po; type: ADME, organism-based, Cavia porcellus; set-up: dose 5 mg/kg, route oral; conditions: in vivo; method in brief: as §2
[15] = AUC in Sprague-Dawley rat at 5 mg/kg, po; type: ADME, organism-based; set-up: dose 5 mg/kg, route oral; conditions: plasma; method in brief: as §2
[16] = AUC in Hartley guinea pig at 5 mg/kg, iv; type: ADME, organism-based, Cavia porcellus; set-up: dose 5 mg/kg, route intravenous; conditions: plasma; method in brief: as §2

In the case of `c1ccc2ncccc2c1` [QUINOLINE], the Km (aldehyde oxidase) is reported as 212 µM.

Compound `N=C(N)NC(=O)c1cnn(-c2cccc3ncccc23)c1C1CC1` [ZONIPORIDE] has a Cmax [1] of 24.7 ng/mL, a half-life [2] of 24 min and a half-life [3] of 18 min. The Cmax [4] was 26.5 ng/mL, the AUC [5] was 19.7 ng·h/mL and the half-life [6] was 30 min. It also gave an AUC [7] of 23.2 ng·h/mL, an AUC [8] of 74.4 ng·h/mL and a half-life [9] of 30 min. The AUC [10] was 22.2 ng·h/mL.

`[2H]c1ccc2c(-n3ncc(C(=O)NC(=N)N)c3C3CC3)cccc2n1` showed a Cmax [1] of 18.4 ng/mL, a half-life [2] of 30 min and a half-life [3] of 18 min. For the same compound, the Cmax [4] was 23.3 ng/mL, the AUC [5] was 12.7 ng·h/mL and the half-life [6] was 30 min. It also gave an AUC [7] of 40.7 ng·h/mL, an AUC [8] of 77.4 ng·h/mL and a half-life [9] of 30 min. It also gave an AUC [10] of 25.7 ng·h/mL.

For `[2H]c1nnc(N2CCC(OC(=O)NCC)CC2)c2cc(OC)c(OC)cc12`, the AUC [11] was 96 ng·h/mL, the Cmax [12] was 1770 ng/mL and the AUC [13] was 1270 ng·h/mL. The Cmax [14] was 161 ng/mL, the AUC [15] was 3720 ng·h/mL and the AUC [16] was 206 ng·h/mL.

`[2H]c1ccc2ccccc2n1` gave a Km (aldehyde oxidase) of 193 µM.

In the case of `CCNC(=O)OC1CCN(c2nncc3cc(OC)c(OC)cc23)CC1` [CARBAZERAN], the AUC [11] is reported as 4.25 ng·h/mL, the Cmax [12] is reported as 1150 ng/mL and the AUC [13] is reported as 509 ng·h/mL. For the same compound, the Cmax [14] was 9.8 ng/mL, the AUC [15] was 1630 ng·h/mL and the AUC [16] was 35.6 ng·h/mL.
